Source: ChEMBL document CHEMBL4689842, “EUbOPEN Chemogenomics Library wave 1” (2021)

Experiments:
U2OS [1] = assay: Incucyte cell viability with U2OS; type: toxicity, cell-based; conditions: human, 10 µM, compound concentration 10 uM; note: filed as whole numbers so only -1 and 0 and 1 occur
U2OS [2] = assay: Multiplex assay against U2OS; type: toxicity, cell-based; conditions: human
Summary of the method: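 Four dyes were applied at seeding to live cells: Hoechst33342, BioTracker Green Microtubule Cytoskeleton Dye, MitoTracker Red and Annexin V Alexa Fluor 680. Imaging after compound addition used a CQ1 microscope at 37°C and 5% CO2. CellPathfinder machine-learning gating then sorted cells into Hoechst high-intensity objects or normal cells, normal cells into healthy, pyknosed or fragmented nuclei, and pyknosed cells into mitotic or apoptotic, with tubulin, mitochondrial-mass and membrane-permeability phenotypes given as per cents of healthy-nucleus cells.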

[3] = 12 h, 1 µM, compound concentration 1 uM, replicate 1
[4] = 12 h, 1 µM, compound concentration 1 uM, replicate 2
[5] = 12 h, 10 µM, compound concentration 10 uM, replicate 1
[6] = 12 h, 10 µM, compound concentration 10 uM, replicate 2
[7] = 24 h, 1 µM, compound concentration 1 uM, replicate 1
[8] = 24 h, 1 µM, compound concentration 1 uM, replicate 2
[9] = 24 h, 10 µM, compound concentration 10 uM, replicate 1
[10] = 24 h, 10 µM, compound concentration 10 uM, replicate 2
[11] = 48 h, 1 µM, compound concentration 1 uM, replicate 1
[12] = 48 h, 1 µM, compound concentration 1 uM, replicate 2
[13] = 48 h, 10 µM, compound concentration 10 uM, replicate 1
[14] = 48 h, 10 µM, compound concentration 10 uM, replicate 2

CCC(=O)O[C@]1(C(=O)SCF)[C@H](C)C[C@H]2[C@@H]3C[C@H](F)C4=CC(=O)C=C[C@]4(C)[C@@]3(F)[C@@H](O)C[C@@]21C [FLUTICASONE PROPIONATE]
Growth Rate (U2OS [1]; 0 h, replicate number 1, timepoint 0 hours): 0
Growth Rate (U2OS [1]; 6 h, replicate number 2, timepoint 6 hours): 1
Growth Rate (U2OS [1]; 12 h, replicate number 2, timepoint 12 hours): 1
Growth Rate (U2OS [1]; 18 h, replicate number 1, timepoint 18 hours): 1
Growth Rate (U2OS [1]; 24 h, replicate number 1, timepoint 24 hours): 1
Population Apoptotic (%) (U2OS [2]; [3]): 35%
Population Fragmented Nuclei (%) (U2OS [2]; [3]): 8%
Population Healthy Nuclei (%) (U2OS [2]; [3]): 81%
Population Hoechst High Intensity Objects (%) (U2OS [2]; [3]): 5%
Population Membrane Permeable-Phenotype (%) (U2OS [2]; [3]): 7%
Population Mitochondria Different-Phenotype (%) (U2OS [2]; [3]): 7%
Population Mitotic Cells (%) (U2OS [2]; [3]): 64%
Population Normal (%) (U2OS [2]; [3]): 94%
Population Pyknosed Nuclei (%) (U2OS [2]; [3]): 9%
Population Tubulin-Different-Phenotype (%) (U2OS [2]; [3]): 10%
Total Cell Count (U2OS [2]; [3]): 182
Population Apoptotic (%) (U2OS [2]; [4]): 71%
Population Fragmented Nuclei (%) (U2OS [2]; [4]): 4%
Population Healthy Nuclei (%) (U2OS [2]; [4]): 78%
Population Hoechst High Intensity Objects (%) (U2OS [2]; [4]): 12%
Population Membrane Permeable-Phenotype (%) (U2OS [2]; [4]): 3%
Population Mitochondria Different-Phenotype (%) (U2OS [2]; [4]): 9%
Population Mitotic Cells (%) (U2OS [2]; [4]): 28%
Population Normal (%) (U2OS [2]; [4]): 87%
Population Pyknosed Nuclei (%) (U2OS [2]; [4]): 16%
Population Tubulin-Different-Phenotype (%) (U2OS [2]; [4]): 9%
Total Cell Count (U2OS [2]; [4]): 68
Population Apoptotic (%) (U2OS [2]; [5]): 53%
Population Fragmented Nuclei (%) (U2OS [2]; [5]): 14%
Population Healthy Nuclei (%) (U2OS [2]; [5]): 72%
Population Hoechst High Intensity Objects (%) (U2OS [2]; [5]): 9%
Population Membrane Permeable-Phenotype (%) (U2OS [2]; [5]): 22%
Population Mitochondria Different-Phenotype (%) (U2OS [2]; [5]): 47%
Population Mitotic Cells (%) (U2OS [2]; [5]): 46%
Population Normal (%) (U2OS [2]; [5]): 90%
Population Pyknosed Nuclei (%) (U2OS [2]; [5]): 13%
Population Tubulin-Different-Phenotype (%) (U2OS [2]; [5]): 48%
Total Cell Count (U2OS [2]; [5]): 155
Population Apoptotic (%) (U2OS [2]; [6]): 28%
Population Fragmented Nuclei (%) (U2OS [2]; [6]): 8%
Population Healthy Nuclei (%) (U2OS [2]; [6]): 81%
Population Hoechst High Intensity Objects (%) (U2OS [2]; [6]): 8%
Population Membrane Permeable-Phenotype (%) (U2OS [2]; [6]): 3%
Population Mitochondria Different-Phenotype (%) (U2OS [2]; [6]): 37%
Population Mitotic Cells (%) (U2OS [2]; [6]): 71%
Population Normal (%) (U2OS [2]; [6]): 92%
Population Pyknosed Nuclei (%) (U2OS [2]; [6]): 10%
Population Tubulin-Different-Phenotype (%) (U2OS [2]; [6]): 35%
Total Cell Count (U2OS [2]; [6]): 48
Population Apoptotic (%) (U2OS [2]; [7]): 37%
Population Fragmented Nuclei (%) (U2OS [2]; [7]): 4%
Population Healthy Nuclei (%) (U2OS [2]; [7]): 86%
Population Hoechst High Intensity Objects (%) (U2OS [2]; [7]): 3%
Population Membrane Permeable-Phenotype (%) (U2OS [2]; [7]): 6%
Population Mitochondria Different-Phenotype (%) (U2OS [2]; [7]): 5%
Population Mitotic Cells (%) (U2OS [2]; [7]): 62%
Population Normal (%) (U2OS [2]; [7]): 96%
Population Pyknosed Nuclei (%) (U2OS [2]; [7]): 8%
Population Tubulin-Different-Phenotype (%) (U2OS [2]; [7]): 6%
Total Cell Count (U2OS [2]; [7]): 230
Population Apoptotic (%) (U2OS [2]; [8]): 16%
Population Fragmented Nuclei (%) (U2OS [2]; [8]): 3%
Population Healthy Nuclei (%) (U2OS [2]; [8]): 84%
Population Hoechst High Intensity Objects (%) (U2OS [2]; [8]): 11%
Population Membrane Permeable-Phenotype (%) (U2OS [2]; [8]): 11%
Population Mitochondria Different-Phenotype (%) (U2OS [2]; [8]): 11%
Population Mitotic Cells (%) (U2OS [2]; [8]): 83%
Population Normal (%) (U2OS [2]; [8]): 88%
Population Pyknosed Nuclei (%) (U2OS [2]; [8]): 11%
Population Tubulin-Different-Phenotype (%) (U2OS [2]; [8]): 20%
Total Cell Count (U2OS [2]; [8]): 78
Population Apoptotic (%) (U2OS [2]; [9]): 53%
Population Fragmented Nuclei (%) (U2OS [2]; [9]): 17%
Population Healthy Nuclei (%) (U2OS [2]; [9]): 61%
Population Hoechst High Intensity Objects (%) (U2OS [2]; [9]): 9%
Population Membrane Permeable-Phenotype (%) (U2OS [2]; [9]): 43%
Population Mitochondria Different-Phenotype (%) (U2OS [2]; [9]): 24%
Population Mitotic Cells (%) (U2OS [2]; [9]): 46%
Population Normal (%) (U2OS [2]; [9]): 90%
Population Pyknosed Nuclei (%) (U2OS [2]; [9]): 21%
Population Tubulin-Different-Phenotype (%) (U2OS [2]; [9]): 41%
Total Cell Count (U2OS [2]; [9]): 189
Population Apoptotic (%) (U2OS [2]; [10]): 58%
Population Fragmented Nuclei (%) (U2OS [2]; [10]): 5%
Population Healthy Nuclei (%) (U2OS [2]; [10]): 78%
Population Hoechst High Intensity Objects (%) (U2OS [2]; [10]): 8%
Population Membrane Permeable-Phenotype (%) (U2OS [2]; [10]): 6%
Population Mitochondria Different-Phenotype (%) (U2OS [2]; [10]): 31%
Population Mitotic Cells (%) (U2OS [2]; [10]): 41%
Population Normal (%) (U2OS [2]; [10]): 91%
Population Pyknosed Nuclei (%) (U2OS [2]; [10]): 16%
Population Tubulin-Different-Phenotype (%) (U2OS [2]; [10]): 25%
Total Cell Count (U2OS [2]; [10]): 59
Population Apoptotic (%) (U2OS [2]; [11]): 53%
Population Fragmented Nuclei (%) (U2OS [2]; [11]): 4%
Population Healthy Nuclei (%) (U2OS [2]; [11]): 89%
Population Hoechst High Intensity Objects (%) (U2OS [2]; [11]): 2%
Population Membrane Permeable-Phenotype (%) (U2OS [2]; [11]): 5%
Population Mitochondria Different-Phenotype (%) (U2OS [2]; [11]): 10%
Population Mitotic Cells (%) (U2OS [2]; [11]): 46%
Population Normal (%) (U2OS [2]; [11]): 97%
Population Tubulin-Different-Phenotype (%) (U2OS [2]; [11]): 8%
Total Cell Count (U2OS [2]; [11]): 304
Population Apoptotic (%) (U2OS [2]; [12]): 20%
Population Fragmented Nuclei (%) (U2OS [2]; [12]): 1%
Population Healthy Nuclei (%) (U2OS [2]; [12]): 93%
Population Hoechst High Intensity Objects (%) (U2OS [2]; [12]): 8%
Population Membrane Permeable-Phenotype (%) (U2OS [2]; [12]): 8%
Population Mitochondria Different-Phenotype (%) (U2OS [2]; [12]): 12%
Population Mitotic Cells (%) (U2OS [2]; [12]): 80%
Population Normal (%) (U2OS [2]; [12]): 91%
Population Pyknosed Nuclei (%) (U2OS [2]; [12]): 5%
Population Tubulin-Different-Phenotype (%) (U2OS [2]; [12]): 19%
Total Cell Count (U2OS [2]; [12]): 113
Population Apoptotic (%) (U2OS [2]; [13]): 72%
Population Fragmented Nuclei (%) (U2OS [2]; [13]): 13%
Population Healthy Nuclei (%) (U2OS [2]; [13]): 67%
Population Hoechst High Intensity Objects (%) (U2OS [2]; [13]): 6%
Population Membrane Permeable-Phenotype (%) (U2OS [2]; [13]): 42%
Population Mitochondria Different-Phenotype (%) (U2OS [2]; [13]): 18%
Population Mitotic Cells (%) (U2OS [2]; [13]): 27%
Population Normal (%) (U2OS [2]; [13]): 93%
Population Pyknosed Nuclei (%) (U2OS [2]; [13]): 19%
Population Tubulin-Different-Phenotype (%) (U2OS [2]; [13]): 38%
Total Cell Count (U2OS [2]; [13]): 260
Population Apoptotic (%) (U2OS [2]; [14]): 45%
Population Fragmented Nuclei (%) (U2OS [2]; [14]): 4%
Population Healthy Nuclei (%) (U2OS [2]; [14]): 85%
Population Hoechst High Intensity Objects (%) (U2OS [2]; [14]): 3%
Population Membrane Permeable-Phenotype (%) (U2OS [2]; [14]): 11%
Population Mitochondria Different-Phenotype (%) (U2OS [2]; [14]): 14%
Population Mitotic Cells (%) (U2OS [2]; [14]): 54%
Population Normal (%) (U2OS [2]; [14]): 96%
Population Pyknosed Nuclei (%) (U2OS [2]; [14]): 11%
Population Tubulin-Different-Phenotype (%) (U2OS [2]; [14]): 22%
Total Cell Count (U2OS [2]; [14]): 101
